The source made the active and inactive calls. The rule behind the calls is not given here.
Key:
SK-N-MC [1] = assay: Cytotoxicity against human SK-N-MC cells at 1 uM after 6 hrs by MTT test; assay type: functional, cell-based
In short: (§1)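 MTT viability test: SK-N-MC cells held 6 h with compound (1–10 µM) or vehicle. MTT (5 mg/ml stock) added for 3 h, cells washed in PBS, formazan dissolved in 0.1 N HCl in isopropanol, absorbance read at 570 nm. Viability given relative to control.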

SK-N-MC [2] = assay: Cytotoxicity against human SK-N-MC cells at 10 uM after 6 hrs by MTT test; assay type: functional, cell-based; in short: as §1
Histamine H4 receptor [3] = target: T1, Histamine H4 receptor (Homo sapiens, UniProt Q9H3N8); assay: Displacement of [3H]histamine from human histamine H4 receptor expressed in SK-N-MC cells at upto 10 uM
T1 sequence (Q9H3N8 whole entry): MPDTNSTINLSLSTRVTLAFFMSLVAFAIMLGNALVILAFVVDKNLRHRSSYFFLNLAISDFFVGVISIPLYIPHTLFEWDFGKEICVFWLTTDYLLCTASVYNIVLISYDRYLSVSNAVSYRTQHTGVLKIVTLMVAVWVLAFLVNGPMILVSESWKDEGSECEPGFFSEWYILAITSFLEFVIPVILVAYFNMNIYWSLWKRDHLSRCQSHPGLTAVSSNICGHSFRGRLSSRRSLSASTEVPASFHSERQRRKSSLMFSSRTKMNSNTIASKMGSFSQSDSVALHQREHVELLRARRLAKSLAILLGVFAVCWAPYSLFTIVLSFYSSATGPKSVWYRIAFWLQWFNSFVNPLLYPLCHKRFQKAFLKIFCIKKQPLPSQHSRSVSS

Acetylcholinesterase = target: T2, Acetylcholinesterase (Rattus norvegicus, UniProt P37136); assay: Inhibition of acetylcholinesterase in Wistar rat brain homogenate by Ellman's method; assay type: tissue-based
T2 sequence (P37136 whole entry): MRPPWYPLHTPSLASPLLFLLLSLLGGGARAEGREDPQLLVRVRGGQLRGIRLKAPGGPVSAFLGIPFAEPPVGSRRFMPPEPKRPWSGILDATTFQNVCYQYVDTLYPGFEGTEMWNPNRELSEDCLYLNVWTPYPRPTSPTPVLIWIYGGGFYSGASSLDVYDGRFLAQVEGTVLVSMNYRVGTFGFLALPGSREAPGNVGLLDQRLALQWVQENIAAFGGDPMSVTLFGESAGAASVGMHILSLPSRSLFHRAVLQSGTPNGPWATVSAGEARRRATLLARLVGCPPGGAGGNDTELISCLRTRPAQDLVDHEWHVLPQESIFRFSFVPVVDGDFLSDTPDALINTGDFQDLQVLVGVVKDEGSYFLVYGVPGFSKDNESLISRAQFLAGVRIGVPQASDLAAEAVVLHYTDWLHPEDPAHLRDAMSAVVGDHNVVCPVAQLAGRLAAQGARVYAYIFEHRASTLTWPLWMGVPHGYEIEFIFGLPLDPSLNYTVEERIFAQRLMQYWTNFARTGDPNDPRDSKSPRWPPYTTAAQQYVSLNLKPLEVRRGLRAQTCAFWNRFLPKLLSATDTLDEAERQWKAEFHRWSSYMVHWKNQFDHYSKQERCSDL

[4] = target: Histamine H2 receptor (Cavia porcellus) (UniProt P47747); assay: Antagonist activity at histamine H2 receptor in guinea pig atrium assessed as changes in rate of spontaneous beat at upto 1 uM; assay type: functional, tissue-based; settings: Cardiac atrium
Histamine H2 receptor (Cavia porcellus), sequence (P47747 whole entry): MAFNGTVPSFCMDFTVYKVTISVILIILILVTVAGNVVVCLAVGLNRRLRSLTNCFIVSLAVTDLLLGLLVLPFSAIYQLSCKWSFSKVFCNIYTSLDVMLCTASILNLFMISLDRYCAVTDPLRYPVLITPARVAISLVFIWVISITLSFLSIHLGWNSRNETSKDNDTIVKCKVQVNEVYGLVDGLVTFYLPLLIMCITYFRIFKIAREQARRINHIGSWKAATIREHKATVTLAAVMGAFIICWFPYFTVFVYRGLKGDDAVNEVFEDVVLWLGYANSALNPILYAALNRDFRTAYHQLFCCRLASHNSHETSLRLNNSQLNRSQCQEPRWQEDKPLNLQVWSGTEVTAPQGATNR
In short: (§2)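 Guinea-pig atria (H2) in Ringer–Locke at 31 °C (mM: NaCl 154.0, KCl 5.6, CaCl2 1.08, NaHCO3 5.95, glucose 11.1), gassed 95% O2–5% CO2. Spontaneous beating rate recorded by cardiotachograph. Cumulative dimaprit curves (0.1–100 µM) run without and with compound up to 10 µM. Affinity given as pKB by Furchgott, or as pD2′ by Van Rossum if non-surmountable.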

Histamine H3 receptor [5] = target: T3, Histamine H3 receptor (Homo sapiens, UniProt Q9Y5N1); assay: Antagonist activity at human histamine H3 receptor expressed in SK-N-MC cells by CRE-mediated beta-galactosidase reporter gene assay administered 10 mins before (R)-alpha-methylhistamine challenge after 6 hrs; assay type: functional, cell-based
T3 sequence (Q9Y5N1 whole entry): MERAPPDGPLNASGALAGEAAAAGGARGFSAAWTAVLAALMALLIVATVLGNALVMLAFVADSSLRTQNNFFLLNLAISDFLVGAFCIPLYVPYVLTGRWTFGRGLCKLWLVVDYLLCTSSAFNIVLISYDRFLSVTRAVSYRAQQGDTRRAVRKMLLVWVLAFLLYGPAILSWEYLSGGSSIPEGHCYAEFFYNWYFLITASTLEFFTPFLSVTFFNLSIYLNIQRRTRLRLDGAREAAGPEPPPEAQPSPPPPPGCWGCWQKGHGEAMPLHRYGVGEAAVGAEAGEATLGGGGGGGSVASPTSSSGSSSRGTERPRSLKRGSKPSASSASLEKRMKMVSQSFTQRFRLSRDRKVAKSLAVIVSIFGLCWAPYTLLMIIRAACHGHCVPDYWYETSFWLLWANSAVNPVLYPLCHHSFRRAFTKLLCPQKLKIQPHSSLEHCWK
In short: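 SK-N-MC cells stably carrying human H3 and a β-galactosidase reporter. Compound added to medium, forskolin 5 min later, then (R)-α-methylhistamine 10 min after compound; 6 h at 37 °C. Cells lysed in phosphate assay buffer (pH 8) with 0.5% Triton and 40 mM β-mercaptoethanol; β-galactosidase read at 570 nm. Means of 4–6 experiments.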

[6] = target: T4, Acetylcholinesterase (Rattus norvegicus) (UniProt P37136); assay: Inhibition of acetylcholinesterase in Wistar rat brain homogenate at upto 1 to 100 uM by Ellman's method; assay type: tissue-based
T4 sequence (whole entry): T2 sequence (P37136 whole entry)
In short: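 Male Wistar rat (150–200 g) brain homogenate in 0.1 M phosphate buffer (pH 8.0) with DTNB (5 mM) and compound at 1–100 µM. Reaction started at 37 °C by adding acetylthiocholine (75 mM solution) and stopped after 15 min with 4% formalin. 5-Thio-2-nitrobenzoate absorbance at 412 nm. Percent inhibition versus control; reported as pIC50.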

[7] = target: Histamine H3 receptor (Cavia porcellus) (UniProt Q9JI35); assay: Antagonist activity at histamine H3 receptor in electrically-stimulated guinea pig ileum assessed as inhibition of (R)-alpha-methylhistamine-induced twitch contraction in presence of 1 uM mepyramine; assay type: functional, tissue-based
Histamine H3 receptor (Cavia porcellus), sequence (Q9JI35 whole entry): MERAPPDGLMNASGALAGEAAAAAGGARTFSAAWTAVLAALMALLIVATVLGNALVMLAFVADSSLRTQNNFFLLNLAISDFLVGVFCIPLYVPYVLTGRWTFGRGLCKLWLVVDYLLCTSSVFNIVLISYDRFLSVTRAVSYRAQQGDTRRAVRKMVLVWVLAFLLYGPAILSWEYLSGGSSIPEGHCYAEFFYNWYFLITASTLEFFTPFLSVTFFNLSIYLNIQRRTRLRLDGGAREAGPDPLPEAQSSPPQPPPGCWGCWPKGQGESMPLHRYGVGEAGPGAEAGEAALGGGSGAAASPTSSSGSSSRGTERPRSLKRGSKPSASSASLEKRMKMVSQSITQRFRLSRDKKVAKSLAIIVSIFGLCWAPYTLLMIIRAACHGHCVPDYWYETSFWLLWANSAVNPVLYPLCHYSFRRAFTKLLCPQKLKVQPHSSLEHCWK
In short: (§3)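 Guinea-pig ileum, electrically stimulated (0.1 Hz, 1 ms, submaximal voltage). Twitch inhibition by cumulative (R)-α-methylhistamine (1 nM to 1 µM) with 1 µM mepyramine present. Compounds tested at 1 nM to 30 µM. Potency as pKB from Furchgott's equation, or as pD2′ (Van Rossum) for non-surmountable antagonism.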

[8] = target: Histamine H1 receptor (Cavia porcellus) (UniProt P31389); assay: Antagonist activity at histamine H1 receptor in guinea pig terminal ileum at upto 10 uM; assay type: functional, tissue-based
Histamine H1 receptor (Cavia porcellus), sequence (P31389 whole entry): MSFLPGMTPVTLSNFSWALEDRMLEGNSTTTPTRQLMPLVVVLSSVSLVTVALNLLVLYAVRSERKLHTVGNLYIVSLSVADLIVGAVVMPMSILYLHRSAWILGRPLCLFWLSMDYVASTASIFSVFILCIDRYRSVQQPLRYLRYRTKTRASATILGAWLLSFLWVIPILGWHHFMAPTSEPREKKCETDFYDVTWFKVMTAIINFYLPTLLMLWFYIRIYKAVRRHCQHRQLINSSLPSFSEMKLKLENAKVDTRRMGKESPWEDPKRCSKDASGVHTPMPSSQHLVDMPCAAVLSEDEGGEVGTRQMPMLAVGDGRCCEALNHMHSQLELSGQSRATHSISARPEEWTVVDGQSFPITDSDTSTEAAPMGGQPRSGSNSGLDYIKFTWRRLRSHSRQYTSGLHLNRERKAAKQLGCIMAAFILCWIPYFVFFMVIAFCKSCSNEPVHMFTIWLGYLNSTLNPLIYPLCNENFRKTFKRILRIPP
In short: (§4)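 Guinea-pig (250–350 g) terminal ileum (H1) suspended isometrically in Krebs–Henseleit at 37 °C, aerated 95% O2–5% CO2. Cumulative histamine curves (1 nM to 1 µM) run without and with compound up to 10 µM. pKB (apparent pA2) from Furchgott's equation; pD2′ from Van Rossum's equation when antagonism was non-surmountable.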

[9] = target: Histamine H3 receptor (Cavia porcellus) (UniProt Q9JI35); assay: Antagonist activity at histamine H3 receptor in electrically-stimulated guinea pig ileum assessed as inhibition of (R)-alpha-methylhistamine-induced twitch contraction at upto 1 uM in presence of 1 uM mepyramine; assay type: functional, tissue-based; in short: as §3
[10] = target: T4, Acetylcholinesterase (Rattus norvegicus); assay: Inhibition of acetylcholinesterase in Wistar rat brain homogenate at upto 10 uM by Ellman's method; assay type: tissue-based
Histamine H4 receptor [11] = target: T1, Histamine H4 receptor; assay: Displacement of [3H]histamine from human histamine H4 receptor expressed in SK-N-MC cells
[12] = target: Histamine H1 receptor (Cavia porcellus) (UniProt P31389); assay: Antagonist activity at histamine H1 receptor in guinea pig terminal ileum at upto 1 uM; assay type: functional, tissue-based; in short: as §4
[13] = target: Histamine H1 receptor (Cavia porcellus) (UniProt P31389); assay: Antagonist activity at histamine H1 receptor in guinea pig terminal ileum; assay type: functional, tissue-based; in short: as §4
Histamine H3 receptor [14] = target: T3, Histamine H3 receptor; assay: Displacement of [3H]RAMHA from human histamine H3 receptor expressed in SK-N-MC cells; assay type: cell-based
In short: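 SK-N-MC membranes bearing human H3 incubated 60 min at room temperature with 0.5 nM [3H]-(R)-α-methylhistamine and competitor (0.01 nM to 10 µM). Rapid filtration, two washes in ice-cold 50 mM Tris–HCl/5 mM EDTA. Nonspecific binding with 10 µM histamine. pKi via Cheng–Prusoff; means of 4–6 experiments.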

Histamine H3 receptor [15] = target: Histamine H3 receptor (Rattus norvegicus, UniProt Q9QYN8); assay: Displacement of [3H]RAMHA from histamine H3 receptor in Wistar rat brain membrane; assay type: cell membranes
Histamine H3 receptor (Rattus norvegicus, UniProt Q9QYN8), sequence (Q9QYN8 whole entry): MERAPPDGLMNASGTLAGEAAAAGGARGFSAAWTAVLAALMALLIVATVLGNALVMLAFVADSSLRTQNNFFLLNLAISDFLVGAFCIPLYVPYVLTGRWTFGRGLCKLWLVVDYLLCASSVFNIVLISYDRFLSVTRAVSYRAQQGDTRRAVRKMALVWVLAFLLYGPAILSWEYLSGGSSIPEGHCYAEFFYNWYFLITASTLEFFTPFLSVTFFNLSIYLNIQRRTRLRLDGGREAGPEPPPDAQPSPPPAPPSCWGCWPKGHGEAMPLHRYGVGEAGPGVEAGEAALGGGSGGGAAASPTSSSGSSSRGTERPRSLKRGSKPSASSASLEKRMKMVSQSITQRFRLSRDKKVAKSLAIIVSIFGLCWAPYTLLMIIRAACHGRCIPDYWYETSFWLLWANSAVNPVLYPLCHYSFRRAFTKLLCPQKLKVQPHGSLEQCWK
In short: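 Membranes from male Wistar rat brain (150–200 g) incubated 45 min with 0.5 nM [3H]RAMHA and compound (0.03 nM to 10 µM) in 50 mM Tris–HCl pH 7.4, 50 mM NaCl, 0.5 mM EDTA. Vacuum filtration, two ice-cold buffer rinses. Nonspecific binding set with 10 µM thioperamide. pKi by Cheng–Prusoff.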

[16] = target: Histamine H2 receptor (Cavia porcellus) (UniProt P47747); assay: Antagonist activity at histamine H2 receptor in guinea pig atrium assessed as changes in rate of spontaneous beat at upto 3 uM; assay type: functional, tissue-based; settings: Cardiac atrium; in short: as §2
[17] = target: Histamine H2 receptor (Cavia porcellus) (UniProt P47747); assay: Antagonist activity at histamine H2 receptor in guinea pig atrium assessed as changes in rate of spontaneous beat at upto 10 uM; assay type: functional, tissue-based; settings: Cardiac atrium; in short: as §2

Compound	Activity (SK-N-MC [1])	Activity (SK-N-MC [2])	Activity (Histamine H4 receptor [3])	IC50 (Acetylcholinesterase) [nM]	Activity [4]	pKb (Histamine H3 receptor [5])	inhibition [6] [%]	pKb [7]	Activity [8]	Activity [9]	Activity [10]	Ki (Histamine H4 receptor [11]) [nM]	Activity [12]	pD2 [13]	pKb [13]	Ki (Histamine H3 receptor [14]) [nM]	Ki (Histamine H3 receptor [15]) [nM]	Activity [16]	Activity [17]
c1cc(-c2ccc(CN3CCCCC3)cc2)ccc1CNC1CCCCC1	Not toxic	Not toxic	inactive	5750	inactive	8.03	73	7.59	inactive										
CCCCCNCc1ccc(-c2ccc(CNCCCCC)cc2)cc1	Not toxic	Not toxic			inactive	6.51				inactive	inactive	6460	inactive						
CN(Cc1ccc(-c2ccc(CN(C)C3CCCCC3)cc2)cc1)C1CCCCC1	Not toxic	Not toxic		1660	inactive	7.27	57	7.45				6460		5.24					
CCCN(CCC)C(=O)Cc1ccc(-c2ccc(CN3CCCCC3)cc2)cc1	Not toxic	Not toxic	inactive	11200	inactive	8.16	80	8							5.44	8.51	53.7		
N#Cc1ccc(OCc2ccc(-c3ccc(CN4CCCCC4)cc3)cc2)cc1	Not toxic	Not toxic	inactive		inactive	7.27		7.27	inactive		inactive					75.9	70.8		
CCCN(CCC)Cc1ccc(-c2ccc(CCN3CCCCC3)cc2)cc1	Not toxic	Not toxic	inactive	6760	inactive	8.82	80	7.98	inactive							3.89	10.7		
CC1CC(C)CN(Cc2ccc(-c3ccc(CN4CCCCC4)cc3)cc2)C1 (centres undefined)	Not toxic	Not toxic	inactive	2400		8.48	91	9.02							6.15	0.871	2.4	inactive	
CC(=O)N1CCN(Cc2ccc(-c3ccc(CN4CCN(C(C)=O)CC4)cc3)cc2)CC1	Not toxic	Not toxic	inactive			6.7				inactive	inactive			4.81					inactive
c1cc(-c2ccc(CN3CCCCC3)cc2)ccc1CN1CCCCC1	Not toxic	Not toxic		5890		8.77	82	8.58				25100		4.84		3.39			inactive
c1cc(-c2ccc(CN3CCCCC3)cc2)ccc1CCN1CCCCC1	Not toxic	Not toxic	inactive	1100	inactive	9.28	91	8.73	inactive							2	8.32		
c1cc(-c2ccc(CNC3CCCCC3)cc2)ccc1CNC1CCCCC1	Not toxic	Not toxic	inactive	5130	inactive	6.54	70	5.82					inactive						
CC1CC(C)CN(Cc2ccc(-c3ccc(CN4CC(C)CC(C)C4)cc3)cc2)C1 (centres undefined)	Not toxic	Not toxic				6.19					inactive	13800		5.08					inactive
